In ChEMBL document CHEMBL4017508, “Design, Synthesis, and Biological Evaluation of Novel Type I1/2 p38α MAP Kinase Inhibitors with Excellent Selectivity, High Potency, and Prolonged Target Residence Time by Interfering with the R-Spine” (J Med Chem, 2017):

System: Liver
Assay: Drug metabolism in rat liver microsomes assessed as metabolite formation after 180 mins in presence of NADPH by LC-MS analysis
Assay type: ADME, microsome
Conditions: 3 h
Summary of the method: (§1)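 Incubation with rat liver microsomes for 180 min, run in triplicate; mean ± standard deviation reported. Parent decrease and percentage of formed metabolites were followed by LC-MS. Samples were dissolved in MeOH and separated on a C18 core-shell column at 20 °C. The gradient ran from 5 to 100% acetonitrile against water, both with 0.1% formic acid, at 500 μL/min. Detection used ESI+.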

| Drug metabolism | SMILES |
| --- | --- |
| Metabolite_Notdetected | O=C(NCC(O)CO)c1ccc2c(c1)C(=O)c1ccc(Nc3ccc(F)c(NC(=O)C4CC4)c3)cc1CC2 (configuration not stated) |

System: not listed separately
Assay: Metabolic stability in rat liver microsomes after 180 mins in presence of NADPH by LC-MS analysis
Assay type: ADME, microsome
Conditions: read-out: Stability
Summary of the method: as §1

| remaining at 3 h | SMILES |
| --- | --- |
| 57.1% | O=C(NCCN1CCOCC1)c1ccc2c(c1)C(=O)c1ccc(Nc3ccc(F)c(NC(=O)c4cccs4)c3)cc1CC2 |
| 66.7% | O=C(NCCN1CCOCC1)c1ccc2c(c1)C(=O)c1ccc(Nc3cc(NC(=O)c4cccs4)c(F)cc3F)cc1CC2 |
| 79.5% | CNC(=O)c1ccc2c(c1)C(=O)c1ccc(Nc3ccc(F)c(NC(=O)C4CC4)c3)cc1CC2 |
| 48.7% | O=C(NCC(O)CO)c1ccc2c(c1)C(=O)c1ccc(Nc3cc(NC(=O)c4cccs4)c(F)cc3F)cc1OC2 (configuration not stated) |
| 40.6% | O=C(NCCN1CCOCC1)c1ccc2c(c1)C(=O)c1ccc(Nc3ccc(F)c(NC(=O)c4ccccc4)c3)cc1CC2 [FS-694] |
| 76.6% | O=C(NCC(O)CO)c1ccc2c(c1)C(=O)c1ccc(Nc3cc(NC(=O)c4cccs4)c(F)cc3F)cc1CC2 (configuration not stated) |
| 95.2% | O=C(NCC(O)CO)c1ccc2c(c1)C(=O)c1ccc(Nc3ccc(F)c(NC(=O)C4CC4)c3)cc1CC2 (configuration not stated) |
| 61.6% | CNC(=O)c1ccc2c(c1)C(=O)c1ccc(Nc3cccc(C(=O)NC4CC4)c3F)cc1CC2 |
| 14.8% | O=C(NCCN1CCOCC1)c1ccc2c(c1)C(=O)c1ccc(Nc3ccc(F)c(NC(=O)c4ccccc4)c3)cc1OC2 |
| 65.6% | CNC(=O)c1ccc2c(c1)C(=O)c1ccc(Nc3ccc(F)c(NC(=O)c4ccccc4)c3)cc1CC2 |
| 66.9% | O=C(NCCO)c1ccc2c(c1)C(=O)c1ccc(Nc3cc(NC(=O)c4cccs4)c(F)cc3F)cc1CC2 |
